Results reported in ChEMBL document CHEMBL3867488 (ACS Med Chem Lett, 2016).

What was measured:
[1] = molecular target: T1, Oxysterols receptor LXR-beta (Homo sapiens) (UniProt P55055); experiment: Agonist activity at human LXR-beta expressed in African green monkey CV1 cells measured after 18 to 20 hrs by luciferase reporter gene assay relative to pan agonist 1-(2,4-difluorobenzyl)-2-oxo-6-(4-phenoxyphenyl)-4-(trifluoromethyl)-1,2-dihydropyridine-3-carbonitrile; format: cell-based; details: CV-1
T1 sequence (whole entry): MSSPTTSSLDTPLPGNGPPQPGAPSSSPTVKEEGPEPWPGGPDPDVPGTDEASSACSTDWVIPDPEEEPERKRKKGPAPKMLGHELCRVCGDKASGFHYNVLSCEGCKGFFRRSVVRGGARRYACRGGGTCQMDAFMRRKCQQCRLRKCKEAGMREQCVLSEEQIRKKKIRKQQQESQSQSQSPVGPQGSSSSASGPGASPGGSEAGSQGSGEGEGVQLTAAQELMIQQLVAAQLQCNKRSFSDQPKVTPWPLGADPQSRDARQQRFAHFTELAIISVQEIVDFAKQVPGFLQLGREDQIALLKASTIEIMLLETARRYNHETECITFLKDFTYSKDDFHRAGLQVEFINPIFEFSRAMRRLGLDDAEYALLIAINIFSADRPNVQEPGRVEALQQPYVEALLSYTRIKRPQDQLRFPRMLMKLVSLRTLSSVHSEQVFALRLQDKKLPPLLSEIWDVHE

[2] = Effect on plasma triglyceride level in cynomolgus monkey at 1 mg/kg, po qd administered via gavage for 14 days measured after 24 hrs of last-dose relative to base line; format: ADME, organism-based, Macaca fascicularis; details: in vivo
In short: (§1)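 Cynomolgus monkeys dosed daily for 14 days. On day 14, plasma drug concentration was taken 5 h post-dose. Plasma triglycerides were expressed as % elevation over baseline, with significance tested by ANOVA (p < 0.05).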

[3] = molecular target: T2, Oxysterols receptor LXR-beta (Homo sapiens, UniProt P55055); experiment: Agonist activity at LXR-beta in human whole blood assessed as ABCA1 gene induction by measuring ABCA1 mRNA level after 4 hrs by SYBR-Green dye-based Q-PCR analysis; format: tissue-based
T2 sequence (P55055 whole entry): T1 sequence (whole entry)

[4] = Plasma concentration in cynomolgus monkey at 0.1 mg/kg, po qd administered via gavage for 14 days measured after 5 hrs of last-dose by LC/MS/MS analysis; format: ADME, organism-based, Macaca fascicularis; in short: as §1
[5] = molecular target: T2, Oxysterols receptor LXR-beta; experiment: Agonist activity at human LXR-beta expressed in African green monkey CV1 cells measured after 18 to 20 hrs by luciferase reporter gene assay; format: cell-based, CV-1
[6] = molecular target: T3, Nuclear receptor subfamily 1 group I member 2 (Homo sapiens, UniProt O75469); experiment: Agonist activity at human PXR expressed in human HepG2 cells assessed as induction of CYP3A4 measured after 24 hrs by AlamarBlue dye-based luciferase reporter gene assay relative to control; format: cell-based; details: hepg2, 24 h
T3 sequence (O75469 whole entry): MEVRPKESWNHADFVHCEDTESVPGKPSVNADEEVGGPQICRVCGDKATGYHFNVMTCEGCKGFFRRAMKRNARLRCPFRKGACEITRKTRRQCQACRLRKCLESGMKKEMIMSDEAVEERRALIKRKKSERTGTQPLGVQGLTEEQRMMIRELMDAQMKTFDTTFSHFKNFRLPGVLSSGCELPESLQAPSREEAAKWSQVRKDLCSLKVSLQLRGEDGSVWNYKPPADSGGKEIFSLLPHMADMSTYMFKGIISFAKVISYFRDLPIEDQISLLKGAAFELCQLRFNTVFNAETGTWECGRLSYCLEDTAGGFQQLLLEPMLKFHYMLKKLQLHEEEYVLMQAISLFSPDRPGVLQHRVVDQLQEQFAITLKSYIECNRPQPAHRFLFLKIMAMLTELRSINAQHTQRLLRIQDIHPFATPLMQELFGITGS

[7] = molecular target: Alpha-1-acid glycoprotein 1 (Homo sapiens, UniProt P02763); experiment: Binding affinity to human alpha-1-AGP at 1 uM measured after 4 hrs by equilibrium dialysis method relative to control; format: ADME; details: isolated protein, 4 h, 1 µM
Cynomolgus monkey [8] = experiment: In vivo agonist activity at LXR-beta in cynomolgus monkey assessed as ABCG1 gene induction by measuring total RNA level at 0.3 mg/ kg, po qd administered via gavage for 14 days measured 5 to 6 hrs post-dose; format: functional, Macaca fascicularis
In short: (§2)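 Cynomolgus monkeys dosed daily for 14 days. ABCG1 mRNA induction measured in blood cells on day 14 and expressed as fold change. Plasma drug concentration taken about 5 h post-dose. Plasma triglycerides also measured against baseline, with significance by ANOVA.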

Cynomolgus monkey [9] = experiment: In vivo agonist activity at LXR-beta in cynomolgus monkey assessed as ABCG1 gene induction by measuring total RNA level at 0.1 mg/ kg, po qd administered via gavage for 14 days measured 5 to 6 hrs post-dose; format: functional, Macaca fascicularis; in short: as §2
[10] = Agonist activity at LXR-beta in cynomolgus monkey whole blood assessed as ABCA1 gene induction by measuring ABCA1 mRNA level after 4 hrs by SYBR-Green dye-based Q-PCR analysis; format: tissue-based; details: Macaca fascicularis
[11] = molecular target: T1, Oxysterols receptor LXR-beta (Homo sapiens); experiment: Agonist activity at LXR-beta in human HeLa cells assessed as induction of ABCA1 by beta-galactosidase/luciferase reporter gene assay relative to control; format: cell-based
In short: (§3)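 HeLa cells carrying endogenous LXRα and LXRβ receptors, transfected with an ABCA1 LXREx3 reporter construct; agonist-driven reporter induction measured.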

[12] = Effect on plasma triglyceride level in cynomolgus monkey at 0.1 mg/kg, po qd administered via gavage for 14 days measured after 24 hrs of last-dose relative to base line; format: ADME, organism-based, Macaca fascicularis; details: in vivo
In short: (§4)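 Cynomolgus monkeys dosed for 14 days, with groups at 0.1, 0.3 and 1 mg/kg. Plasma triglycerides expressed as percent change over baseline, with significance by ANOVA. Plasma drug exposure sampled 5 h post-dose. ABCG1 induction in blood cells monitored in the same animals.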

[13] = molecular target: T1, Oxysterols receptor LXR-beta (Homo sapiens); experiment: Agonist activity at LXR-beta in human whole blood assessed as ABCA1 gene induction by measuring ABCA1 mRNA level after 4 hrs by SYBR-Green dye-based Q-PCR analysis relative to pan agonist 2-(4-(5-(5-cyano-1-(2,4-difluorobenzyl)-6-oxo-4-(trifluoromethyl)-1,6-dihydropyridin-2-yl)thiophen-2-yl)-3-methylphenyl)acetic acid; format: tissue-based
[14] = Plasma concentration in cynomolgus monkey at 0.3 mg/kg, po qd administered via gavage for 14 days measured after 5 hrs of last-dose by LC/MS/MS analysis; format: ADME, organism-based, Macaca fascicularis; in short: as §1
[15] = Plasma concentration in cynomolgus monkey at 1 mg/kg, po qd administered via gavage for 14 days measured after 5 hrs of last-dose by LC/MS/MS analysis; format: ADME, organism-based, Macaca fascicularis; in short: as §1
Albumin = Albumin (Homo sapiens, UniProt P02768); experiment: Binding affinity to human serum albumin at 1 uM measured after 4 hrs by equilibrium dialysis method relative to control; format: ADME; details: isolated protein, 4 h, 1 µM
[16] = molecular target: T2, Oxysterols receptor LXR-beta; experiment: Agonist activity at LXR-beta in human HeLa cells assessed as induction of ABCA1 by beta-galactosidase/luciferase reporter gene assay; format: cell-based; in short: as §3
[17] = molecular target: T3, Nuclear receptor subfamily 1 group I member 2; experiment: Agonist activity at human PXR expressed in human HepG2 cells assessed as induction of CYP3A4 measured after 24 hrs by AlamarBlue dye-based luciferase reporter gene assay; format: cell-based
[18] = molecular target: Retinoic acid receptor RXR-alpha/oxysterols receptor LXR-beta (Homo sapiens, UniProt P55055); experiment: Displacement of [3H]-24,25-epoxycholesterol from human LXRbeta/RXRalpha expressed in baculovirus infected Sf9 cells by scintillation proximity analysis
In short: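 Binding affinity measured using full-length LXRα–RXRα and LXRβ–RXRα heterodimers.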

[19] = Effect on plasma triglyceride level in cynomolgus monkey at 0.3 mg/kg, po qd administered via gavage for 14 days measured after 24 hrs of last-dose relative to base line; format: ADME, organism-based, Macaca fascicularis; details: in vivo; in short: as §4

Sequence of Retinoic acid receptor RXR-alpha/oxysterols receptor LXR-beta (P19793 whole entry, one chain of several): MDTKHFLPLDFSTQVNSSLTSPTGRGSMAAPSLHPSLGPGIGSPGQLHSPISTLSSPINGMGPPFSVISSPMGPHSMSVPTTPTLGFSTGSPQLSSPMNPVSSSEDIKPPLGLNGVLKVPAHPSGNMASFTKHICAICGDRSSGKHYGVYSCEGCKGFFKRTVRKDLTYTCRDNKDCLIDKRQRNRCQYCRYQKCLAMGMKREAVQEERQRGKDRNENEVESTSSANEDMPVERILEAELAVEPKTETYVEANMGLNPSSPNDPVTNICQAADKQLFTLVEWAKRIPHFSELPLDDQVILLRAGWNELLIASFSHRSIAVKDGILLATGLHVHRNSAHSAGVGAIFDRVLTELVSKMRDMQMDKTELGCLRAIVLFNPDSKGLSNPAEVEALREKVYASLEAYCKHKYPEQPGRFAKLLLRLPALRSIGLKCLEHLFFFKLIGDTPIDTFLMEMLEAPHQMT
Sequence of Albumin (P02768 whole entry): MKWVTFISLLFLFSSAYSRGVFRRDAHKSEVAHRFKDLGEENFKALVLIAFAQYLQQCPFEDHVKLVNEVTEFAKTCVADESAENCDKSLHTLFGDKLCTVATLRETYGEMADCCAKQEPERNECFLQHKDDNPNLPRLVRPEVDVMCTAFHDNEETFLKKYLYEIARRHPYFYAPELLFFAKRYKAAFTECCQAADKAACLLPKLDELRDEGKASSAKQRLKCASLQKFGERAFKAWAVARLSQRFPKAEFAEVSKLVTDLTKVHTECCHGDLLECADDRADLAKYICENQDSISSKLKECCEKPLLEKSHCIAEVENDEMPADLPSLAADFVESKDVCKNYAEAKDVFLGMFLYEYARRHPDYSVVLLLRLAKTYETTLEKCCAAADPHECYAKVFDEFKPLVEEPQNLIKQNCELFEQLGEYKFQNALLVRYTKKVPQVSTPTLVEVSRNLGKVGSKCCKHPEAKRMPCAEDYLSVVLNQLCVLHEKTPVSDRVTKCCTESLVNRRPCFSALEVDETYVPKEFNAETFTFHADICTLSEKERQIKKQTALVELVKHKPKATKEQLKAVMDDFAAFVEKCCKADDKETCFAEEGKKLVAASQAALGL
Sequence of Alpha-1-acid glycoprotein 1 (P02763 whole entry): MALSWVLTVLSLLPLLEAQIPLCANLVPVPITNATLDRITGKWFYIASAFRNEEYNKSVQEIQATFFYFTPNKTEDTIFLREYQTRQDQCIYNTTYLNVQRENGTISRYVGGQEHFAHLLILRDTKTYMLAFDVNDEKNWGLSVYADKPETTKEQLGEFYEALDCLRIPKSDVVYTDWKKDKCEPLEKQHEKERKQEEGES

Efficacy [1]: 88%
Activity [2]: 10%
EC50 [3]: 9 nM
concentration at 5 h [4]: 7.5 nM
EC50 [5]: 24 nM
Activity [6]: 108%
PB [7]: 97.3%
EC50 [10]: 5 nM
Efficacy [11]: 29%
Activity [12]: 20%
Efficacy [13]: 26%
concentration at 5 h [14]: 22 nM
concentration at 5 h [15]: 57 nM
PB (Albumin): 96.6%
EC50 [16]: 0.6 nM
EC50 [17]: 1000 nM
Ki [18]: 12 nM
Activity [19]: 8%
Structure (SMILES): CC(C)(O)c1cn(-c2ccc(-c3cc(F)c(CO)c(S(C)(=O)=O)c3)cc2F)c(C(C)(C)c2c(Cl)cccc2Cl)n1 [BMS-852927]
fold change (FC) (Cynomolgus monkey [8]): 15
fold change (FC) (Cynomolgus monkey [9]): 4.7
